Measurements from ChEMBL document CHEMBL2384933, “Vitexin inhibits inflammatory pain in mice by targeting TRPV1, oxidative stress, and cytokines” (J Nat Prod, 2013).
Activity calls are given as the source filed them.

Columns and labels:
Mus musculus [1] = test: Toxicity in Swiss mouse assessed as change in myeloperoxidase activity in stomach at 10 mg/kg, ip for 7 days by spectrophotometric analysis; assay type: organism-based; set-up: dose 10 mg/kg, route intraperitoneal; conditions: in vivo, 168 h
Summary of the method: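 Mice dosed daily ip at 10 mg/kg for 7 days. Stomach homogenized in 50 mM phosphate buffer pH 6.0 with 0.5% HTAB and centrifuged at 16100g. Supernatant mixed with o-dianisidine (0.167 mg/mL) and 0.015% H2O2; read at 450 nm three times within 1 min. Activity expressed as neutrophils ×10⁴/mg tissue against a neutrophil standard curve.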

Mus musculus [2] = test: Hepatotoxicity in Swiss mouse assessed as change in plasma AST level at 10 mg/kg, ip for 7 days; assay type: toxicity, organism-based; set-up: dose 10 mg/kg, route intraperitoneal; conditions: in vivo, 168 h
Summary of the method: (§1)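 Mice dosed daily ip at 10 mg/kg for 7 days; vehicle was saline or Tris/HCl pH 8.0. Plasma AST and ALT measured with a diagnostic kit.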

Mus musculus [3] = test: Hepatotoxicity in Swiss mouse assessed as change in plasma ALT level at 10 mg/kg, ip for 7 days; assay type: toxicity, organism-based; set-up: dose 10 mg/kg, route intraperitoneal; conditions: in vivo, 168 h; summary of the method: as §1
Mus musculus [4] = test: Neurotoxicity in Swiss mouse assessed as change in motor response at 10 mg/kg, ip after 5.5 hrs by rotarod test (reference value: 180 seconds); assay type: toxicity, organism-based; set-up: dose 10 mg/kg, route intraperitoneal; conditions: in vivo
Summary of the method: (§2)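 Rota-rod with a 2.5 cm bar at 22 rpm. Mice pre-selected 24 h earlier by staying on the bar for two consecutive 180 s periods. Given 10 mg/kg ip (vehicle 2% DMSO in saline) and tested at 1.5, 3.5 and 5.5 h, with a 180 s cutoff. n = 6.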

Mus musculus [5] = test: Neurotoxicity in Swiss mouse assessed as change in motor response at 10 mg/kg, ip after 3.5 hrs by rotarod test (reference value: 180 seconds); assay type: toxicity, organism-based; set-up: dose 10 mg/kg, route intraperitoneal; conditions: in vivo; summary of the method: as §2
Mus musculus [6] = test: Neurotoxicity in Swiss mouse assessed as change in motor response at 10 mg/kg, ip after 1.5 hrs by rotarod test (reference value: 180 seconds); assay type: toxicity, organism-based; set-up: dose 10 mg/kg, route intraperitoneal; conditions: in vivo; summary of the method: as §2
Mus musculus [7] = test: Antiinflammatory activity in Swiss mouse assessed as increase in carrageenan-induced IL-10 production 10 mg/kg, ip administered 30 mins prior to carrageenan-challenge measured after 3 hrs by ELISA; assay type: functional, organism-based; set-up: dose 10 mg/kg
Summary of the method: (§3)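 Compound given ip in saline 30 min before intraplantar carrageenan (300 μg/paw). Paw skin taken 3 h later and homogenized in 500 μL buffer with protease inhibitors. TNF-α, IL-1β, IL-6, IL-33 and IL-10 measured by ELISA, reported as pg/100 mg tissue. Saline-injected paws served as controls. Six mice per group; representative of two experiments.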

Mus musculus [8] = test: Antiinflammatory activity in Swiss mouse assessed as inhibition of carrageenan-induced IL-33 production 10 mg/kg, ip administered 30 mins prior to carrageenan-challenge measured after 3 hrs by ELISA; assay type: functional, organism-based; set-up: dose 10 mg/kg; conditions: at 10 mg/kg; summary of the method: as §3
Mus musculus [9] = test: Antiinflammatory activity in Swiss mouse assessed as inhibition of carrageenan-induced IL-6 production 10 mg/kg, ip administered 30 mins prior to carrageenan-challenge measured after 3 hrs by ELISA; assay type: functional, organism-based; set-up: dose 10 mg/kg; conditions: at 10 mg/kg; summary of the method: as §3
Mus musculus [10] = test: Antiinflammatory activity in Swiss mouse assessed as inhibition of carrageenan-induced IL-1beta production 10 mg/kg, ip administered 30 mins prior to carrageenan-challenge measured after 3 hrs by ELISA; assay type: functional, organism-based; set-up: dose 10 mg/kg; conditions: at 10 mg/kg; summary of the method: as §3
Mus musculus [11] = test: Antiinflammatory activity in Swiss mouse assessed as inhibition of carrageenan-induced TNFalpha production 10 mg/kg, ip administered 30 mins prior to carrageenan-challenge measured after 3 hrs by ELISA; assay type: functional, organism-based; set-up: dose 10 mg/kg; conditions: at 10 mg/kg; summary of the method: as §3
Mus musculus [12] = test: Antioxidant activity in Swiss mouse assessed as prevention of carrageenan-induced decrease in 2,2'-Azinobis(3-ethylbenzothiazoline 6-sulfonic acid) scavenging ability at 10 mg/kg, ip administered 30 mins prior to carrageenan-challenge measured after 3 hrs by spectrophotometric analysis; assay type: functional, organism-based; set-up: dose 10 mg/kg
Summary of the method: (§4)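 Given at 10 mg/kg ip 30 min before intraplantar carrageenan; plantar skin taken at 3 h, two mice pooled per sample. Tissue homogenized in 1.15% KCl. FRAP: 37 °C for 30 min, absorbance at 595 nm. ABTS: diluted to A730 0.80 in PBS pH 7.4, read at 730 nm after 6 min. Both expressed as Trolox equivalents/mg tissue (Trolox standard 1.5–30 μmol/L final).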

Mus musculus [13] = test: Antioxidant activity in Swiss mouse assessed as prevention of carrageenan-induced decrease in ferric-reducing ability potential at 10 mg/kg, ip administered 30 mins prior to carrageenan-challenge measured after 3 hrs by spectrophotometric analysis; assay type: functional, organism-based; set-up: dose 10 mg/kg; summary of the method: as §4
Mus musculus [14] = test: Antioxidant activity in Swiss mouse assessed as prevention of carrageenan-induced decrease in GSH levels at 10 mg/kg, ip administered 30 mins prior to carrageenan-challenge measured after 3 hrs by UV-vis spectrophotometric analysis; assay type: functional, organism-based; set-up: dose 10 mg/kg
Summary of the method: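 Given at 10 mg/kg ip 30 min before intraplantar carrageenan (300 μg/paw); plantar skin taken at 3 h, four paws pooled per sample. Tissue homogenized in 0.02 M EDTA with TCA and centrifuged. Supernatant reacted with DTNB in Tris 0.4 M pH 8.9; absorbance read at 412 nm after 5 min. Reported as nmol GSH/mg tissue. Three pools per experiment.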

Mus musculus [15] = test: Antinociceptive activity in Swiss mouse assessed as inhibition of complete Freund's adjuvant-induced thermal hyperalgesia at 10 mg/kg, ip administered 24 hrs after complete Freund's adjuvant-challenge for seven days by hot plate test; assay type: functional, organism-based; set-up: dose 10 mg/kg
Summary of the method: (§5)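 Treatment at 10 mg/kg ip given daily, starting 24 h after intraplantar CFA (10 μL/paw), for seven days. Electronic pressure-meter (Δ threshold, g) and hot plate (55 °C, 30 s cutoff) read every 24 h over days 1–8. Six mice per group.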

Mus musculus [16] = test: Antinociceptive activity in Swiss mouse assessed as inhibition of complete Freund's adjuvant-induced mechanical hyperalgesia at 10 mg/kg, ip administered 24 hrs after complete Freund's adjuvant-challenge for seven days by electronic pressure-meter test; assay type: functional, organism-based; set-up: dose 10 mg/kg; summary of the method: as §5
Mus musculus [17] = test: Antinociceptive activity in Swiss mouse assessed as inhibition of capsaicin-induced thermal hyperalgesia at 10 mg/kg, ip administered 30 mins prior to capsaicin-challenge measured after 1 to 3 hrs by hot plate test; assay type: functional, organism-based; set-up: dose 10 mg/kg
Summary of the method: (§6)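 Dosed at 10 mg/kg ip 30 min before intraplantar capsaicin (1.6 μg/paw). Mechanical hyperalgesia measured by electronic pressure-meter as Δ withdrawal threshold (g), average of three readings. Thermal hyperalgesia measured as hot-plate latency at 55 °C with a 30 s cutoff. Both read at 1, 3 and 5 h. Six mice per group.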

Mus musculus [18] = test: Antinociceptive activity in Swiss mouse assessed as inhibition of capsaicin-induced mechanical hyperalgesia at 10 mg/kg, ip administered 30 mins prior to capsaicin-challenge measured after 1 to 5 hrs by electronic pressure-meter test; assay type: functional, organism-based; set-up: dose 10 mg/kg; summary of the method: as §6

## O=c1cc(-c2ccc(O)cc2)oc2c([C@@H]3O[C@H](CO)[C@@H](O)[C@H](O)[C@H]3O)c(O)cc(O)c12 [VITEXIN]
Mus musculus [1]
  Activity: Non-toxic
Mus musculus [2]
  Activity: Non-toxic
Mus musculus [3]
  Activity: Non-toxic
Mus musculus [4]
  Time: 180 s
Mus musculus [5]
  Time: 180 s
Mus musculus [6]
  Time: 180 s
Mus musculus [7]
  Activity: Active
Mus musculus [8]
  inhibition: Active
Mus musculus [9]
  inhibition: Active
Mus musculus [10]
  inhibition: Active
Mus musculus [11]
  inhibition: Active
Mus musculus [12]
  Activity: Active
Mus musculus [13]
  Activity: Active
Mus musculus [14]
  Activity: Active
Mus musculus [15]
  inhibition: Active
Mus musculus [16]
  inhibition: Active
Mus musculus [17]
  inhibition: Active
Mus musculus [18]
  inhibition: Active
